From ChEMBL document CHEMBL4145607, “Tamarixetin Exhibits Anti-inflammatory Activity and Prevents Bacterial Sepsis by Increasing IL-10 Production” (J Nat Prod, 2018) come the findings set out here.

Each structure is given as a SMILES string. Activity calls are given as the source filed them. No cut-off for these calls is given here.

For test [1], the system named is BMDC. Kind of test: Increase in microRNA155 expression in LPS-induced C57BL/6 mouse BMDC at 25 uM pretreated for 30 mins followed by LPS-challenge measured after 6 hrs by qRT-PCR analysis. Type of test: functional, cell-based. The method, boiled down: (§1)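 Total RNA was extracted from BMDCs with TRIzol and reverse transcribed. miR-146a, miR-155 and miR-187 were quantified by real-time qPCR with gene-specific primers.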
In general terms: In qPCR the cycle at which signal appears reflects the starting amount.

The test system of test [2] is BMDC. Kind of test: Inhibition of LPS-induced immune response in C57BL/6 mouse BMDC assessed as reduction in IL-6 secretion at 25 uM treated 6 hrs post LPS-challenge measured after 60 to 120 mins by ELISA. It is filed as functional, cell-based. The method, boiled down: (§2)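 Bone marrow DCs from 6-week-old female C57BL/6 mice, RBC-lysed, cultured in RPMI-1640/10% FBS with 10 ng/mL rmGM-CSF, 37 °C, 5% CO2. Cells given LPS 50 ng/mL for 6 h, then 25 μM compound added for 30, 60, 90 or 120 min. Supernatant TNF-α, IL-6, IL-10, IL-12p70 measured by sandwich ELISA. Mean ± SEM, compared with LPS-only DCs.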

Test [3] concerns Mus musculus. Kind of test: Antiseptic activity in Balb/c mouse model of Escherichia coli K1 infection-induced sepsis assessed as increase in survival rate at 1 mg/kg, ip pretreated for 1 hr followed by Escherichia coli K1 infection measured up to 20 hrs relative to control. It is filed as functional.
Test [4] has as its system Mus musculus. Kind of test: Antiseptic activity in Balb/c mouse model of Escherichia coli K1 infection-induced sepsis assessed as increase in serum IL10 level at 1 mg/kg, ip pretreated for 1 hr followed by Escherichia coli K1 infection measured after 2 hrs by ELISA. Type of test: functional, organism-based. The method, boiled down: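 BALB/c mice received 1 mg·kg−1 i.p. 1 h before i.p. E. coli K1 RS218, 1 × 10^6 CFU per mouse. Serum was collected at 2 h, and TNF-α, IL-6 and IL-10 were quantified by sandwich ELISA. Means ± SEM.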

The subject of test [5] is Mus musculus. Kind of test: Antiinflammatory activity in Balb/c mouse model of LPS-induced endotoxemia assessed as increase in IL10 producing monocyte/macrophage in splenocyte at 1 mg/kg, ip pretreated for 1 hr followed by LPS-challenge measured after 12 hrs by flow cytometric analysis. It is filed as functional, organism-based.
The test system of test [6] is BMDC. Kind of test: Inhibition of LPS-induced immune response in C57BL/6 mouse BMDC assessed as increase in IL10 secretion at 25 uM treated 6 hrs post LPS-challenge measured after 60 to 120 mins by ELISA. It is filed as functional, cell-based. The method, boiled down:
as §2

For test [7], the target named is T1, Toll-like receptor 4 (Mus musculus) (UniProt Q9QUK6).
T1 sequence (whole entry): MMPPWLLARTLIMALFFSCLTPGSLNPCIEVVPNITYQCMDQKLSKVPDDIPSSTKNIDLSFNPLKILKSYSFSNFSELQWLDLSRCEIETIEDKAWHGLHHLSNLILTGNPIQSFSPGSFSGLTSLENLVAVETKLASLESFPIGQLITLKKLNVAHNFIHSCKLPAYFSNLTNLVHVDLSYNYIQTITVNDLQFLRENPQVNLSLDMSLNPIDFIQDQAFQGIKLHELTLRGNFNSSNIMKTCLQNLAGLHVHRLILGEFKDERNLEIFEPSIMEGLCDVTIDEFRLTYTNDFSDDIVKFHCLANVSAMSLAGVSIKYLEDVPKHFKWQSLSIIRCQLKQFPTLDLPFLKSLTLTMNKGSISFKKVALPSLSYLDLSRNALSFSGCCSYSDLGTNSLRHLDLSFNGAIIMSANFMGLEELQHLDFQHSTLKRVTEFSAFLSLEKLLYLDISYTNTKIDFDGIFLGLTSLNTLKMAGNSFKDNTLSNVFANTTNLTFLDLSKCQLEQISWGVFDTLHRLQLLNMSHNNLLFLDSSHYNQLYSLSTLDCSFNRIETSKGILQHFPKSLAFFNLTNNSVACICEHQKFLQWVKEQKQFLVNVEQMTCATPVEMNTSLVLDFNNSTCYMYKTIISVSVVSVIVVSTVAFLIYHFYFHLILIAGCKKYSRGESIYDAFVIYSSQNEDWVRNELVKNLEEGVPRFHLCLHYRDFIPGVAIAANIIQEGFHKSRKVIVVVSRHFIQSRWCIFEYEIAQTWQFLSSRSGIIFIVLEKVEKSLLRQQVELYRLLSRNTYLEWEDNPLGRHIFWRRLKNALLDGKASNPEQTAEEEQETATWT
Kind of test: Inhibition of LPS-induced TLR4 activation in C57BL/6 mouse BMDC assessed as reduction in p38 phosphorylation at 25 uM pretreated for 30 mins followed by LPS-challenge measured after 15 to 90 mins by Western blot analysis. Type of test: cell-based. The gist of the method:
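BMDCs were pretreated 30 min with 25 μM compound, then stimulated with LPS 50 ng·mL−1 for the indicated times. Lysates (25 μg protein) were run on 10% SDS-PAGE and immunoblotted for phospho/total ERK, JNK, p38 and Akt, plus COX-2, IκBα and α-tubulin, with ECL detection. Representative of three experiments.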
On the technique in general: A western blot detects proteins with antibodies after separation by electrophoresis.

Test [8] deals with Mus musculus. Kind of test: Antiinflammatory activity in Balb/c mouse model of LPS-induced endotoxemia assessed as increase in IL10 producing B10 population in splenocyte at 1 mg/kg, ip pretreated for 1 hr followed by LPS-challenge measured after 12 hrs by flow cytometric analysis. Type of test: functional, organism-based. For orientation: In flow cytometry, cells or beads pass a laser one at a time.

The subject of test [9] is Mus musculus. Kind of test: Antiinflammatory activity in Balb/c mouse model of LPS-induced endotoxemia assessed as reduction in TNFalpha level in lungs at 1 mg/kg, ip pretreated for 1 hr followed by LPS-challenge measured after 12 hrs by ELISA. Type of test: functional, organism-based. The gist of the method:
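BALB/c mice got 1 mg·kg−1 i.p. 1 h before i.p. LPS 10 mg·kg−1. After 12 h, TNF-α and IL-6 in lung lysates were measured by sandwich ELISA. Means ± SEM.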

Test [10] deals with BMDC. Kind of test: Increase in microRNA146a expression in LPS-induced C57BL/6 mouse BMDC at 25 uM pretreated for 30 mins followed by LPS-challenge measured after 6 hrs by qRT-PCR analysis. Type of test: functional, cell-based. The method, boiled down:
as §1

Test [11] deals with Mus musculus. Kind of test: Antiinflammatory activity in Balb/c mouse model of LPS-induced endotoxemia assessed as reduction in serum TNFalpha level at 1 mg/kg, ip pretreated for 1 hr followed by LPS-challenge measured after 2 hrs by ELISA. Type of test: functional, organism-based. The gist of the method: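 BALB/c mice were dosed with 1 mg·kg−1 i.p. 1 h before LPS 10 mg·kg−1 i.p. Serum was taken 2 h later, and TNF-α, IL-6 and IL-10 were measured by sandwich ELISA. Means ± SEM.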

The test system of test [12] is BMDC. Kind of test: Inhibition of Escherichia coli DH5alpha infection-induced immune response in C57BL/6 mouse BMDC assessed as increase in IL10 secretion at 25 uM pretreated for 30 mins followed by Escherichia coli DH5alpha infection for 6 hrs by ELISA. Type of test: functional, cell-based. The method, boiled down:
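C57BL/6 BMDCs received 25 μM compound and E. coli DH5α, 3 × 10^6 CFU·mL−1. Schedules were: compound 30 min before a 6 h infection; co-addition for 6 h; or compound for 30, 60, 90 or 120 min plus 6 h infection. Supernatant TNF-α, IL-6, IL-10 and IL-12p70 were measured by ELISA. At least three experiments in triplicate.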

As to `COc1ccc(-c2oc3cc(O)cc(O)c3c(=O)c2O)cc1O` [TAMARIXETIN], the outcome in the test with BMDC [1], in the test with Mus musculus [4], with Mus musculus [5], in the test on Mus musculus [8], with Mus musculus [9] and in the test on BMDC [10] was Active. Also, the result with Mus musculus [11] was Active. Moreover, the inhibition entry with BMDC [2] and with BMDC [6] was “inactive” throughout. In the test on Mus musculus [3], the Activity worked out at 60%. In addition, the inhibition result (in test [7]; in the test with BMDC [12]) was “Active” throughout.
